# From ChEMBL document CHEMBL5724801, “EUbOPEN Chemogenomics Library - Multiplex” (2024)
# Several values for one entry are separate records, joined by “and”; a condition that tells them apart may be missing. Equal entries are not always repeated.
# How the values were obtained:
# U2OS = assay: Multiplex assay against U2OS; type: toxicity, cell-based; conditions: human
# In short: (§1)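 Cells stained live at seeding with Hoechst33342, BioTracker Green Microtubule Cytoskeleton Dye, MitoTracker Red and Annexin V Alexa Fluor 680 were imaged on a CQ1 microscope at 37°C and 5% CO2 after compound addition. Their classification by CellPathfinder machine-learning gating ran from Hoechst high-intensity objects versus normal cells, to healthy, pyknosed or fragmented nuclei among normal cells, to mitotic or apoptotic among pyknosed cells. Tubulin, mitochondrial-mass and membrane-permeability phenotypes are per cents of healthy-nucleus cells.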
# HEK-293T = assay: Multiplex assay against HEK293T; type: toxicity, cell-based; conditions: human; in short: as §1
# [1] = 12 h, 1 µM, compound concentration 1 uM
# [2] = 12 h, 10 µM, compound concentration 10 uM
# [3] = 24 h, 1 µM, compound concentration 1 uM
# [4] = 24 h, 10 µM, compound concentration 10 uM
# [5] = 48 h, 1 µM, compound concentration 1 uM
# [6] = 48 h, 10 µM, compound concentration 10 uM
smiles,measurement,setting,value
CC(C)c1ccc(/C=N/NC(=O)c2ccc(O)cc2)cc1,Population Apoptotic (%),U2OS; [1],41.67% and 26.09%
same,Population Fragmented Nuclei (%),U2OS; [1],0.58% and 4.67%
same,Population Healthy Nuclei (%),U2OS; [1],88.92% and 80%
same,Population Hoechst High Intensity Objects (%),U2OS; [1],0%
same,Population Membrane Permeable-Phenotype (%),U2OS; [1],2.62% and 5.83%
same,Population Mitochondria Different-Phenotype (%),U2OS; [1],0% and 12.5%
same,Population Mitotic Cells (%),U2OS; [1],58.33% and 73.91%
same,Population Normal (%),U2OS; [1],100%
same,Population Pyknosed Nuclei (%),U2OS; [1],10.5% and 15.33%
same,Population Tubulin-Different-Phenotype (%),U2OS; [1],1.64% and 1.67%
same,Total Cell Count,U2OS; [1],343 and 150
same,Population Apoptotic (%),U2OS; [2],32.5% and 45%
same,Population Fragmented Nuclei (%),U2OS; [2],1.02% and 0%
same,Population Healthy Nuclei (%),U2OS; [2],88.75% and 85.4%
same,Population Hoechst High Intensity Objects (%),U2OS; [2],0%
same,Population Membrane Permeable-Phenotype (%),U2OS; [2],2.88% and 2.56%
same,Population Mitochondria Different-Phenotype (%),U2OS; [2],0% and 5.98%
same,Population Mitotic Cells (%),U2OS; [2],67.5% and 55%
same,Population Normal (%),U2OS; [2],100%
same,Population Pyknosed Nuclei (%),U2OS; [2],10.23% and 14.6%
same,Population Tubulin-Different-Phenotype (%),U2OS; [2],2.59% and 0%
same,Total Cell Count,U2OS; [2],391 and 137
same,Population Apoptotic (%),U2OS; [3],30.95% and 46.15%
same,Population Fragmented Nuclei (%),U2OS; [3],2.35% and 1.61%
same,Population Healthy Nuclei (%),U2OS; [3],88.68% and 84.41%
same,Population Hoechst High Intensity Objects (%),U2OS; [3],0%
same,Population Membrane Permeable-Phenotype (%),U2OS; [3],1.69% and 3.18%
same,Population Mitochondria Different-Phenotype (%),U2OS; [3],0.48% and 8.92%
same,Population Mitotic Cells (%),U2OS; [3],69.05% and 53.85%
same,Population Normal (%),U2OS; [3],100%
same,Population Pyknosed Nuclei (%),U2OS; [3],8.97% and 13.98%
same,Population Tubulin-Different-Phenotype (%),U2OS; [3],1.69% and 0.64%
same,Total Cell Count,U2OS; [3],468 and 186
same,Population Apoptotic (%),U2OS; [4],51.02% and 50%
same,Population Fragmented Nuclei (%),U2OS; [4],1.12% and 2.26%
same,Population Healthy Nuclei (%),U2OS; [4],89.72% and 86.44%
same,Population Hoechst High Intensity Objects (%),U2OS; [4],0%
same,Population Membrane Permeable-Phenotype (%),U2OS; [4],1.88% and 2.61%
same,Population Mitochondria Different-Phenotype (%),U2OS; [4],0% and 3.92%
same,Population Mitotic Cells (%),U2OS; [4],48.98% and 50%
same,Population Normal (%),U2OS; [4],100%
same,Population Pyknosed Nuclei (%),U2OS; [4],9.16% and 11.3%
same,Population Tubulin-Different-Phenotype (%),U2OS; [4],1.25% and 0%
same,Population Apoptotic (%),U2OS; [5],38.46% and 51.11%
same,Population Fragmented Nuclei (%),U2OS; [5],2.73% and 1.73%
same,Population Healthy Nuclei (%),U2OS; [5],87.74% and 85.3%
same,Population Hoechst High Intensity Objects (%),U2OS; [5],0.1% and 0%
same,Population Membrane Permeable-Phenotype (%),U2OS; [5],0.6% and 3.04%
same,Population Mitochondria Different-Phenotype (%),U2OS; [5],0.12% and 6.42%
same,Population Mitotic Cells (%),U2OS; [5],61.54% and 48.89%
same,Population Normal (%),U2OS; [5],99.9% and 100%
same,Population Pyknosed Nuclei (%),U2OS; [5],9.54% and 12.97%
same,Population Tubulin-Different-Phenotype (%),U2OS; [5],0.6% and 1.35%
same,Total Cell Count,U2OS; [5],955 and 347
same,Population Apoptotic (%),U2OS; [6],46.51% and 53.12%
same,Population Fragmented Nuclei (%),U2OS; [6],4.03% and 1.37%
same,Population Healthy Nuclei (%),U2OS; [6],87.3% and 87.67%
same,Population Hoechst High Intensity Objects (%),U2OS; [6],0%
same,Population Membrane Permeable-Phenotype (%),U2OS; [6],1.15% and 3.52%
same,Population Mitochondria Different-Phenotype (%),U2OS; [6],0% and 5.47%
same,Population Mitotic Cells (%),U2OS; [6],53.49% and 46.88%
same,Population Normal (%),U2OS; [6],100%
same,Population Pyknosed Nuclei (%),U2OS; [6],8.67% and 10.96%
same,Population Tubulin-Different-Phenotype (%),U2OS; [6],1.39% and 0%
same,Population Apoptotic (%),HEK-293T; [1],6.34% and 9.68%
same,Population Fragmented Nuclei (%),HEK-293T; [1],1.61% and 0.64%
same,Population Healthy Nuclei (%),HEK-293T; [1],60.22% and 20.38%
same,Population Hoechst High Intensity Objects (%),HEK-293T; [1],0.53% and 0%
same,Population Membrane Permeable-Phenotype (%),HEK-293T; [1],0.45% and 0%
same,Population Mitochondria Different-Phenotype (%),HEK-293T; [1],40.62% and 43.75%
same,Population Mitotic Cells (%),HEK-293T; [1],93.66% and 90.32%
same,Population Normal (%),HEK-293T; [1],99.47% and 100%
same,Population Pyknosed Nuclei (%),HEK-293T; [1],38.17% and 78.98%
same,Total Cell Count,HEK-293T; [1],374 and 157
same,Population Apoptotic (%),HEK-293T; [2],12.69% and 7.75%
same,Population Fragmented Nuclei (%),HEK-293T; [2],8.73% and 1.3%
same,Population Hoechst High Intensity Objects (%),HEK-293T; [2],0.28% and 0%
same,Population Membrane Permeable-Phenotype (%),HEK-293T; [2],0%
same,Population Mitochondria Different-Phenotype (%),HEK-293T; [2],41.58% and 26.09%
same,Population Mitotic Cells (%),HEK-293T; [2],87.31% and 92.25%
same,Population Normal (%),HEK-293T; [2],99.72% and 100%
same,Population Pyknosed Nuclei (%),HEK-293T; [2],37.75% and 83.77%
same,Total Cell Count,HEK-293T; [2],356 and 154
same,Population Apoptotic (%),HEK-293T; [3],16.67% and 14.29%
same,Population Fragmented Nuclei (%),HEK-293T; [3],1.59% and 2.38%
same,Population Healthy Nuclei (%),HEK-293T; [3],75.09% and 35.12%
same,Population Hoechst High Intensity Objects (%),HEK-293T; [3],0%
same,Population Membrane Permeable-Phenotype (%),HEK-293T; [3],0.71% and 3.39%
same,Population Mitochondria Different-Phenotype (%),HEK-293T; [3],15.53% and 13.56%
same,Population Mitotic Cells (%),HEK-293T; [3],83.33% and 85.71%
same,Population Normal (%),HEK-293T; [3],100%
same,Population Pyknosed Nuclei (%),HEK-293T; [3],23.32% and 62.5%
